Measurements from ChEMBL document CHEMBL1151835, “Micropeptins from the freshwater cyanobacterium Microcystis aeruginosa (NIES-100)” (J Nat Prod, 2009).
In brackets after ≈: the same amount, converted by molar mass. Activity calls are given as the source filed them. No cut-off for these calls is given here.

Columns and labels:
[1] = Inhibition of trypsin
[2] = target: Prothrombin (Homo sapiens) (UniProt P00734); assay: Inhibition of thrombin at 20 ug/ml
[3] = Inhibition of trypsin at 20 ug/ml
[4] = Inhibition of chymotrypsin
In short: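 Alpha-chymotrypsin type II was made up at 15 U/mL in 50 mM Tris-HCl (pH 7.6). The enzyme and test solution were preincubated at 37 °C for 5 min. Substrate solution was N-succinyl-L-phenylalanyl-p-nitroanilide, 1 mg/mL in buffer. After adding it, absorbance at 405 nm was read at once and again after 30 min at 37 °C.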

SMILES | IC50 [1] [µg/mL] | Activity [2] | Activity [3] | IC50 [4] [µg/mL]
CCCCCC(=O)N[C@@H](CCC(=O)O)C(=O)N[C@@H]1C(=O)N[C@@H](CCCNC(=N)N)C(=O)N[C@H]2CC[C@@H](O)N(C2=O)[C@@H](CC(C)C)C(=O)N(C)[C@@H](Cc2ccc(O)cc2)C(=O)N[C@@H](C(C)C)C(=O)O[C@@H]1C [MICROPEPTIN B] | 0.25 (≈ 0.253 µM) | – | – | –
CCCCCC(=O)N[C@@H](CCC(=O)O)C(=O)N[C@@H]1C(=O)N[C@@H](Cc2ccc(O)cc2)C(=O)N[C@H]2CC[C@@H](O)N(C2=O)[C@@H](Cc2ccccc2)C(=O)N(C)[C@@H](Cc2ccc(O)cc2)C(=O)N[C@@H](C(C)C)C(=O)O[C@@H]1C [MICROPEPTIN C] | – | inactive | inactive | 1.1 (≈ 1.07 µM)
CCCCCCCC(=O)N[C@@H](CCC(=O)O)C(=O)N[C@@H]1C(=O)N[C@@H](Cc2ccc(O)cc2)C(=O)N[C@H]2CC[C@@H](O)N(C2=O)[C@@H](Cc2ccccc2)C(=O)N(C)[C@@H](Cc2ccc(O)cc2)C(=O)N[C@@H](C(C)C)C(=O)O[C@@H]1C [MICROPEPTIN D] | – | inactive | inactive | 1.2 (≈ 1.14 µM)
CCCCCC(=O)N[C@@H](CCC(=O)O)C(=O)N[C@@H]1C(=O)N[C@@H](Cc2ccc(O)cc2)C(=O)N[C@H]2CC[C@@H](O)N(C2=O)[C@@H](CC(C)C)C(=O)N(C)[C@@H](Cc2ccc(O)cc2)C(=O)N[C@@H](C(C)C)C(=O)O[C@@H]1C [MICROPEPTIN E] | – | inactive | inactive | 1 (≈ 1.01 µM)
CCCCCCCC(=O)N[C@@H](CCC(=O)O)C(=O)N[C@@H]1C(=O)N[C@@H](Cc2ccc(O)cc2)C(=O)N[C@H]2CC[C@@H](O)N(C2=O)[C@@H](CC(C)C)C(=O)N(C)[C@@H](Cc2ccc(O)cc2)C(=O)N[C@@H](C(C)C)C(=O)O[C@@H]1C [MICROPEPTIN F] | – | inactive | inactive | 1.5 (≈ 1.47 µM)
CCCCCC(=O)N[C@@H](CCC(=O)O)C(=O)N[C@@H]1C(=O)N[C@@H](Cc2ccc(O)cc2)C(=O)N[C@H]2CC[C@@H](O)N(C2=O)[C@@H](Cc2ccccc2)C(=O)N(C)[C@@H](Cc2c[nH]c3ccccc23)C(=O)N[C@@H](C(C)C)C(=O)O[C@@H]1C [MICROPEPTIN T 1] | 3 (≈ 2.85 µM) | – | – | –
